Laboratory results reported in ChEMBL document CHEMBL4689842, “EUbOPEN Chemogenomics Library wave 1” (2021).

Tested on: U2OS
Assay: Multiplex assay against U2OS
Type: toxicity, cell-based
Conditions: human
Procedure, shortened: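 Tubulin, mitochondrial-mass and membrane-permeability phenotypes are per cents of healthy-nucleus cells. Cells were gated by CellPathfinder machine learning into Hoechst high-intensity objects or normal cells, normal cells into healthy, pyknosed or fragmented nuclei, and pyknosed cells into mitotic or apoptotic. Before that, live cells stained at seeding with Hoechst33342, BioTracker Green Microtubule Cytoskeleton Dye, MitoTracker Red and Annexin V Alexa Fluor 680 were imaged on a CQ1 microscope at 37°C and 5% CO2 after compound addition.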

[1] = 12 h, 1 µM, compound concentration 1 uM, replicate 1
[2] = 12 h, 1 µM, compound concentration 1 uM, replicate 2
[3] = 12 h, 10 µM, compound concentration 10 uM, replicate 1
[4] = 12 h, 10 µM, compound concentration 10 uM, replicate 2
[5] = 24 h, 1 µM, compound concentration 1 uM, replicate 1
[6] = 24 h, 1 µM, compound concentration 1 uM, replicate 2
[7] = 24 h, 10 µM, compound concentration 10 uM, replicate 1
[8] = 24 h, 10 µM, compound concentration 10 uM, replicate 2
[9] = 48 h, 1 µM, compound concentration 1 uM, replicate 1
[10] = 48 h, 1 µM, compound concentration 1 uM, replicate 2
[11] = 48 h, 10 µM, compound concentration 10 uM, replicate 1
[12] = 48 h, 10 µM, compound concentration 10 uM, replicate 2

Cc1[nH]c(/C=C2\C(=O)Nc3ccc(S(=O)(=O)N(C)c4cccc(Cl)c4)cc32)c(C)c1C(=O)N1CCN(C)CC1
Population Apoptotic (%) [1]: 66% | Population Fragmented Nuclei (%) [1]: 13% | Population Mitochondria Different-Phenotype (%) [1]: 58% | Population Mitotic Cells (%) [1]: 33% | Population Pyknosed Nuclei (%) [1]: 9% | Population Tubulin-Different-Phenotype (%) [1]: 80% | Total Cell Count [1]: 305 | Population Apoptotic (%) [2]: 100% | Population Fragmented Nuclei (%) [2]: 16% | Population Healthy Nuclei (%) [2]: 77% | Population Hoechst High Intensity Objects (%) [2]: 12% | Population Membrane Permeable-Phenotype (%) [2]: 12% | Population Mitochondria Different-Phenotype (%) [2]: 42% | Population Mitotic Cells (%) [2]: 0% | Population Normal (%) [2]: 87% | Population Pyknosed Nuclei (%) [2]: 6% | Population Tubulin-Different-Phenotype (%) [2]: 68% | Total Cell Count [2]: 90 | Population Apoptotic (%) [3]: 60% | Population Fragmented Nuclei (%) [3]: 12% | Population Healthy Nuclei (%) [3]: 76% | Population Hoechst High Intensity Objects (%) [3]: 8% | Population Membrane Permeable-Phenotype (%) [3]: 24% | Population Mitochondria Different-Phenotype (%) [3]: 68% | Population Mitotic Cells (%) [3]: 40% | Population Normal (%) [3]: 91% | Population Pyknosed Nuclei (%) [3]: 11% | Total Cell Count [3]: 147 | Population Apoptotic (%) [4]: 25% | Population Fragmented Nuclei (%) [4]: 10% | Population Healthy Nuclei (%) [4]: 74% | Population Hoechst High Intensity Objects (%) [4]: 12% | Population Membrane Permeable-Phenotype (%) [4]: 40% | Population Mitochondria Different-Phenotype (%) [4]: 97% | Population Mitotic Cells (%) [4]: 75% | Population Normal (%) [4]: 87% | Population Pyknosed Nuclei (%) [4]: 16% | Population Tubulin-Different-Phenotype (%) [4]: 100% | Total Cell Count [4]: 70 | Population Apoptotic (%) [5]: 73% | Population Fragmented Nuclei (%) [5]: 11% | Population Healthy Nuclei (%) [5]: 77% | Population Hoechst High Intensity Objects (%) [5]: 9% | Population Membrane Permeable-Phenotype (%) [5]: 7% | Population Mitochondria Different-Phenotype (%) [5]: 51% | Population Mitotic Cells (%) [5]: 26% | Population Normal (%) [5]: 90% | Population Pyknosed Nuclei (%) [5]: 11% | Population Tubulin-Different-Phenotype (%) [5]: 61% | Total Cell Count [5]: 272 | Population Apoptotic (%) [6]: 100% | Population Fragmented Nuclei (%) [6]: 18% | Population Healthy Nuclei (%) [6]: 72% | Population Hoechst High Intensity Objects (%) [6]: 8% | Population Membrane Permeable-Phenotype (%) [6]: 10% | Population Mitochondria Different-Phenotype (%) [6]: 40% | Population Mitotic Cells (%) [6]: 0% | Population Normal (%) [6]: 91% | Population Pyknosed Nuclei (%) [6]: 9% | Population Tubulin-Different-Phenotype (%) [6]: 55% | Total Cell Count [6]: 65 | Population Apoptotic (%) [7]: 82% | Population Fragmented Nuclei (%) [7]: 13% | Population Healthy Nuclei (%) [7]: 68% | Population Hoechst High Intensity Objects (%) [7]: 8% | Population Membrane Permeable-Phenotype (%) [7]: 46% | Population Mitochondria Different-Phenotype (%) [7]: 88% | Population Mitotic Cells (%) [7]: 17% | Population Normal (%) [7]: 91% | Population Pyknosed Nuclei (%) [7]: 17% | Population Tubulin-Different-Phenotype (%) [7]: 100% | Total Cell Count [7]: 140 | Population Apoptotic (%) [8]: 100% | Population Fragmented Nuclei (%) [8]: 17% | Population Healthy Nuclei (%) [8]: 73% | Population Membrane Permeable-Phenotype (%) [8]: 84% | Population Mitochondria Different-Phenotype (%) [8]: 100% | Population Mitotic Cells (%) [8]: 0% | Population Pyknosed Nuclei (%) [8]: 9% | Total Cell Count [8]: 71 | Population Apoptotic (%) [9]: 80% | Population Fragmented Nuclei (%) [9]: 18% | Population Healthy Nuclei (%) [9]: 70% | Population Hoechst High Intensity Objects (%) [9]: 4% | Population Membrane Permeable-Phenotype (%) [9]: 10% | Population Mitochondria Different-Phenotype (%) [9]: 32% | Population Mitotic Cells (%) [9]: 19% | Population Normal (%) [9]: 95% | Population Pyknosed Nuclei (%) [9]: 11% | Population Tubulin-Different-Phenotype (%) [9]: 30% | Total Cell Count [9]: 261 | Population Apoptotic (%) [10]: 25% | Population Fragmented Nuclei (%) [10]: 16% | Population Healthy Nuclei (%) [10]: 77% | Population Hoechst High Intensity Objects (%) [10]: 14% | Population Membrane Permeable-Phenotype (%) [10]: 21% | Population Mitochondria Different-Phenotype (%) [10]: 30% | Population Mitotic Cells (%) [10]: 75% | Population Normal (%) [10]: 85% | Population Pyknosed Nuclei (%) [10]: 5% | Population Tubulin-Different-Phenotype (%) [10]: 37% | Total Cell Count [10]: 62 | Population Fragmented Nuclei (%) [11]: 24% | Population Healthy Nuclei (%) [11]: 50% | Population Hoechst High Intensity Objects (%) [11]: 7% | Population Membrane Permeable-Phenotype (%) [11]: 76% | Population Mitochondria Different-Phenotype (%) [11]: 91% | Population Normal (%) [11]: 92% | Population Pyknosed Nuclei (%) [11]: 24% | Total Cell Count [11]: 186 | Population Apoptotic (%) [12]: 100% | Population Fragmented Nuclei (%) [12]: 14% | Population Healthy Nuclei (%) [12]: 72% | Population Hoechst High Intensity Objects (%) [12]: 15% | Population Membrane Permeable-Phenotype (%) [12]: 88% | Population Mitochondria Different-Phenotype (%) [12]: 100% | Population Mitotic Cells (%) [12]: 0% | Population Normal (%) [12]: 84% | Population Pyknosed Nuclei (%) [12]: 12% | Population Tubulin-Different-Phenotype (%) [12]: 100% | Total Cell Count [12]: 84
